Activity calls are given as the source filed them. The calls are words filed in the database; no cut-off is given here.
Legend:
[1] = molecular target: T1, Adrenergic receptor alpha-1 (Rattus norvegicus, UniProt P15823+P23944+P43140); experiment: Displacement of [3H]prazosin from alpha1-adrenergic receptor in rat cerebral cortex after 30 mins by scintillation counting; assay type: tissue-based
T1 sequence (P15823 whole entry): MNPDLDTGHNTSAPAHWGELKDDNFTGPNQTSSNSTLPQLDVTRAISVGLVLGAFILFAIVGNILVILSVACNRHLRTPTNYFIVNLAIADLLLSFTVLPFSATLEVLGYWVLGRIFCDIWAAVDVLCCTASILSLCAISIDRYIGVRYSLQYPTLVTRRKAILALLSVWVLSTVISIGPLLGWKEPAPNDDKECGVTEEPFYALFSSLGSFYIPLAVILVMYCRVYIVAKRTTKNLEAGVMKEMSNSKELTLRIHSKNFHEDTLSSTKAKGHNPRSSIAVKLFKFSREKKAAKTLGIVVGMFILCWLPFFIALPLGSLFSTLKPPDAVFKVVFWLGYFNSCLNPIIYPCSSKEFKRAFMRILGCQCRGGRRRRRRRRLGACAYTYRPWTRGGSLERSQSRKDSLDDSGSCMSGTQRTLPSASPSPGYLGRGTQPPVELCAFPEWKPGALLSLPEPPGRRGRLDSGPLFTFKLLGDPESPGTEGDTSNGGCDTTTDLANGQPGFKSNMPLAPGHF
T1 sequence (P23944 whole entry): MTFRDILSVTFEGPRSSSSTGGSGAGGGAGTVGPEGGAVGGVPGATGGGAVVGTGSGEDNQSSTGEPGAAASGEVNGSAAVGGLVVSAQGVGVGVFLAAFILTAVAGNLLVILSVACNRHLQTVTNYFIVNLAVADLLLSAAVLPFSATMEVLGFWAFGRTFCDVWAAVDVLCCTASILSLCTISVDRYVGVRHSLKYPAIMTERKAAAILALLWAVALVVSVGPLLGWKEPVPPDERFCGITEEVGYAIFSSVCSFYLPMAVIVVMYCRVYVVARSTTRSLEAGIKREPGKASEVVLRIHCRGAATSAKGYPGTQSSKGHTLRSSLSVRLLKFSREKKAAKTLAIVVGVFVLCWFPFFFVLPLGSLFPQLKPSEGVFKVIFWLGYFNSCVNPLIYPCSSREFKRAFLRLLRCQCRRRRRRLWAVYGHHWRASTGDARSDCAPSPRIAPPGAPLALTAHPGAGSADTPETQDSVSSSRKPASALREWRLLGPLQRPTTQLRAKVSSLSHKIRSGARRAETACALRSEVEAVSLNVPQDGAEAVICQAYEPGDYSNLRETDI
T1 sequence (P43140 whole entry): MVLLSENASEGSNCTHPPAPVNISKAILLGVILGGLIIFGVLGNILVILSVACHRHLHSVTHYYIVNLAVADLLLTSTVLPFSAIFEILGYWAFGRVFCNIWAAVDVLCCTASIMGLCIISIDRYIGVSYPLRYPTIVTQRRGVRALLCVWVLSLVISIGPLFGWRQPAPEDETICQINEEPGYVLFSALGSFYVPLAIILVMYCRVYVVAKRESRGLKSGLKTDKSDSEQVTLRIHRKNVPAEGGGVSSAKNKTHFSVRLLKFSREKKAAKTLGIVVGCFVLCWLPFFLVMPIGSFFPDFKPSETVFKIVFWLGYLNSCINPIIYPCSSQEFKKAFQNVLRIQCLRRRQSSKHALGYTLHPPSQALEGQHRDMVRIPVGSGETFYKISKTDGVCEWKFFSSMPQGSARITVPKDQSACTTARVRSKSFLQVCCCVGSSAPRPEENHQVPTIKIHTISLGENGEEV
How it was run: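 Radioligand binding on rat brain tissue membranes, run in 96-well format. [3H]prazosin was used for α1 (n = 2) and [3H]CGP-12177 for β1 (n = 2). Ki was calculated by the Cheng–Prusoff equation.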

[2] = molecular target: 5-hydroxytryptamine receptor 7 (Homo sapiens, UniProt P34969); experiment: Displacement of [3H]5-CT from human 5HT7b receptor expressed in HEK293 cells after 1 hr; assay type: cell-based
5-hydroxytryptamine receptor 7, sequence (P34969 whole entry): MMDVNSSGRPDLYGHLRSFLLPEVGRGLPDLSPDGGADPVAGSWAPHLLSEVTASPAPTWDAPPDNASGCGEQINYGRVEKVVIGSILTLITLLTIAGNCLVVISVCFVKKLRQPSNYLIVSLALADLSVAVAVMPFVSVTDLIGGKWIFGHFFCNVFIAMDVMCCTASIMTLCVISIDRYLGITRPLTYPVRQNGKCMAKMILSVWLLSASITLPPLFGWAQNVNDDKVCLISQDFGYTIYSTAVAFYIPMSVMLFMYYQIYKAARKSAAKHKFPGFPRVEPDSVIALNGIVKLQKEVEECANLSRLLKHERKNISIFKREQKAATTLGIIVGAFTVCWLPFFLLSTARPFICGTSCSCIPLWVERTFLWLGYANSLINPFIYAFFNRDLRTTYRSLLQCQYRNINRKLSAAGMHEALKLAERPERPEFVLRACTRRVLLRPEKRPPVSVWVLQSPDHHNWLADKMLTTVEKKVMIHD

[3] = molecular target: 5-hydroxytryptamine receptor 6 (Homo sapiens, UniProt P50406); experiment: Displacement of [3H]LSD from human 5HT6 receptor expressed in HEK293 cells after 1 hr; assay type: cell-based
5-hydroxytryptamine receptor 6, sequence (P50406 whole entry): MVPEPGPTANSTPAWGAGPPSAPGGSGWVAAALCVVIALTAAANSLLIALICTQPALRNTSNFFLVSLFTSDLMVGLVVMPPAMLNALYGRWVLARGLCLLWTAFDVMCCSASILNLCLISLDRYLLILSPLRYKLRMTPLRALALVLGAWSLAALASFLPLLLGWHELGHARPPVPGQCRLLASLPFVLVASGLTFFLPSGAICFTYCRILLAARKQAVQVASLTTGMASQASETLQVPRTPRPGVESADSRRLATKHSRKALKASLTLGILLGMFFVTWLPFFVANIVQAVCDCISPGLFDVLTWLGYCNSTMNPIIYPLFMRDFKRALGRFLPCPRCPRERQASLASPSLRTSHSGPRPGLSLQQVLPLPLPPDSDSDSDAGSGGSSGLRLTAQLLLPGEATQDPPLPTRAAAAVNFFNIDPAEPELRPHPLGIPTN

[4] = molecular target: T2, 5-hydroxytryptamine receptor 1A (Homo sapiens, UniProt P08908); experiment: Displacement of [3H]8-OH-DPAT from human 5HT1A receptor expressed in HEK293 cells after 1 hr; assay type: cell-based
T2 sequence (P08908 whole entry): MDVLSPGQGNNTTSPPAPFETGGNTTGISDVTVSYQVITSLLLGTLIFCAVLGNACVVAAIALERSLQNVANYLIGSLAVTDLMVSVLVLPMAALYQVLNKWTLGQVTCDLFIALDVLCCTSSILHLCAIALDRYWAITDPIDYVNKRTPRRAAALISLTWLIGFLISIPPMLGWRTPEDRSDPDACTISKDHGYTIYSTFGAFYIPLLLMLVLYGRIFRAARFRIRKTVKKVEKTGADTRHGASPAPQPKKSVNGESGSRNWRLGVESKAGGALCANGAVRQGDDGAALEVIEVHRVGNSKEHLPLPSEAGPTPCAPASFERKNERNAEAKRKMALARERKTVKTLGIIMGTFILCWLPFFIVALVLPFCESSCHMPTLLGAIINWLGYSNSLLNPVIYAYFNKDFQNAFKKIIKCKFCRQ

[5] = system: Mus musculus; experiment: Anticonvulsant activity in CF1 mouse assessed as protection against maximal electroshock-induced seizures at 300 mg/kg, ip after 4 hrs; assay type: functional, organism-based; set-up: dose 300 mg/kg
How it was run: (§1)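 Mice given compound i.p. at 30, 100 or 300 mg/kg and tested 0.5 or 4 h after dosing. Seizures were induced by maximal electroshock (MES) or subcutaneous metrazole (ScMet). Prevention of seizures counts as protection. Result is recorded as number of animals protected over number tested.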

[6] = system: Mus musculus; experiment: Anticonvulsant activity in CF1 mouse assessed as protection against maximal electroshock-induced seizures at 100 mg/kg, ip after 0.5 hrs; assay type: functional, organism-based; set-up: dose 100 mg/kg; how it was run: as §1
[7] = system: Mus musculus; experiment: Anticonvulsant activity in CF1 mouse assessed as protection against subcutaneous metrazole-induced seizures at 30 mg/kg, ip after 0.5 hrs; assay type: functional, organism-based; set-up: dose 30 mg/kg; how it was run: as §1
[8] = system: Mus musculus; experiment: Anticonvulsant activity in CF1 mouse assessed as protection against subcutaneous metrazole-induced seizures at 30 mg/kg, ip after 4 hrs; assay type: functional, organism-based; set-up: dose 30 mg/kg; how it was run: as §1
[9] = system: Mus musculus; experiment: Anticonvulsant activity in CF1 mouse assessed as protection against maximal electroshock-induced seizures at 300 mg/kg, ip after 0.5 hrs; assay type: functional, organism-based; set-up: dose 300 mg/kg; how it was run: as §1
[10] = system: Mus musculus; experiment: Anticonvulsant activity in CF1 mouse assessed as protection against subcutaneous metrazole-induced seizures at 100 mg/kg, ip after 0.5 hrs; assay type: functional, organism-based; set-up: dose 100 mg/kg; how it was run: as §1
[11] = system: Mus musculus; experiment: Anticonvulsant activity in CF1 mouse assessed as protection against subcutaneous metrazole-induced seizures at 100 mg/kg, ip after 4 hrs; assay type: functional, organism-based; set-up: dose 100 mg/kg; how it was run: as §1
[12] = system: Mus musculus; experiment: Anticonvulsant activity in CF1 mouse assessed as protection against subcutaneous metrazole-induced seizures at 300 mg/kg, ip after 4 hrs; assay type: functional, organism-based; set-up: dose 300 mg/kg; how it was run: as §1
[13] = species: Rattus norvegicus; experiment: Displacement of [3H]CGP-12177 from beta1-adrenergic receptor in rat cerebral cortex at 50 uM after 60 mins by scintillation counting; assay type: tissue-based
[14] = system: Mus musculus; experiment: Anticonvulsant activity in CF1 mouse assessed as protection against maximal electroshock-induced seizures at 30 mg/kg, ip after 0.5 hrs; assay type: functional, organism-based; set-up: dose 30 mg/kg; how it was run: as §1
[15] = system: Rattus norvegicus; experiment: Anticonvulsant activity in Sprague-Dawley rat assessed as protection against maximal electroshock-induced seizures at 30 mg/kg, po after 0.25 hrs; assay type: functional, organism-based; set-up: dose 30 mg/kg
How it was run: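 Rats dosed orally at 30 mg/kg and tested in MES at several time points after dosing. Protection means seizures were prevented. Result is recorded as number of animals protected over number tested.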

[16] = system: Mus musculus; experiment: Anticonvulsant activity in CF1 mouse assessed as protection against maximal electroshock-induced seizures at 30 mg/kg, ip after 4 hrs; assay type: functional, organism-based; set-up: dose 30 mg/kg; how it was run: as §1
[17] = system: Mus musculus; experiment: Anticonvulsant activity in CF1 mouse assessed as protection against subcutaneous metrazole-induced seizures at 300 mg/kg, ip after 0.5 hrs; assay type: functional, organism-based; set-up: dose 300 mg/kg; how it was run: as §1
[18] = Displacement of [3H]CGP-12177 from beta1-adrenergic receptor in rat cerebral cortex after 60 mins by scintillation counting; assay type: tissue-based
How it was run: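 Radioligand binding on rat brain tissue membranes, run in 96-well format. Ki was calculated by the Cheng–Prusoff equation.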

[19] = system: Mus musculus; experiment: Neurotoxicity in CF1 mouse assessed as minimal motor impairment at 100 mg/kg, ip after 0.5 hrs by rotorod test; assay type: toxicity, organism-based; set-up: dose 100 mg/kg, route intraperitoneal; conditions: in vivo
How it was run: (§2)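 Rotarod neurotoxicity screen in mice dosed i.p. at 30, 100 or 300 mg/kg, read 0.5 or 4 h after dosing. The animal must stay on a rod rotating at 6 rpm without falling, measured 3 times within 1 min. A fall counts as minimal motor impairment. Result is recorded as impaired animals over animals used.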

[20] = system: Mus musculus; experiment: Neurotoxicity in CF1 mouse assessed as minimal motor impairment at 100 mg/kg, ip after 4 hrs by rotorod test; assay type: toxicity, organism-based; set-up: dose 100 mg/kg, route intraperitoneal; conditions: in vivo; how it was run: as §2
[21] = system: Mus musculus; experiment: Neurotoxicity in CF1 mouse assessed as minimal motor impairment at 300 mg/kg, ip after 4 hrs by rotorod test; assay type: toxicity, organism-based; set-up: dose 300 mg/kg, route intraperitoneal; conditions: in vivo; how it was run: as §2
[22] = system: Mus musculus; experiment: Neurotoxicity in CF1 mouse assessed as minimal motor impairment at 30 mg/kg, ip after 0.5 hrs by rotorod test; assay type: toxicity, organism-based; set-up: dose 30 mg/kg, route intraperitoneal; conditions: in vivo; how it was run: as §2
[23] = system: Mus musculus; experiment: Anticonvulsant activity in CF1 mouse assessed as protection against maximal electroshock-induced seizures at 100 mg/kg, ip after 4 hrs; assay type: functional, organism-based; set-up: dose 100 mg/kg; how it was run: as §1
[24] = system: Mus musculus; experiment: Neurotoxicity in CF1 mouse assessed as minimal motor impairment at 30 mg/kg, ip after 4 hrs by rotorod test; assay type: toxicity, organism-based; set-up: dose 30 mg/kg, route intraperitoneal; conditions: in vivo; how it was run: as §2

Ki [1] [nM] | Ki [2] [nM] | Ki [3] [nM] | Ki [4] [nM] | inhibition [13] | SMILES | Activity [5] | Activity [6] | Activity [7] | Activity [8] | Activity [9] | Activity [10] | Activity [11] | Activity [12] | Activity [14] | Activity [16] | Activity [17] | Activity [23] | other results
310 | 13500 | 8840 | 1670 |  | COc1ccc2c(=O)c3cc(CN4CCN(Cc5ccccc5)CC4)ccc3oc2c1.Cl.Cl |  |  |  |  |  |  |  |  |  |  |  |  | 
 |  |  |  | inactive | COc1ccc2c(=O)c3cc(CN4CCN(Cc5ccccc5)CC4)ccc3oc2c1 | Active | inactive | inactive | inactive | inactive | inactive | inactive | inactive | inactive | inactive | inactive |  | Activity [15]: inactive
380 | 1140 | 13600 | 429 |  | COc1ccc2c(=O)c3cc(CN4CCN(c5ccccc5OC)CC4)ccc3oc2c1.Cl |  |  |  |  |  |  |  |  |  |  |  |  | Ki [18]: > 30000 nM
170 | 195 | 9360 | 24 | inactive | COc1ccc2c(=O)c3cccc(CN4CCN(c5ccccc5OC)CC4)c3oc2c1.Cl | inactive | inactive | inactive | inactive | inactive | inactive | inactive | inactive | inactive | inactive | inactive | inactive | Activity [19]: Non-toxic; Activity [20]: Non-toxic; Activity [21]: Non-toxic; Activity [22]: Non-toxic; Activity [24]: Non-toxic
 |  |  |  |  | COc1ccc2c(=O)c3cc(CN4CCN(c5ccccc5OC)CC4)ccc3oc2c1 | inactive | inactive | inactive | inactive | inactive | inactive | inactive | inactive | inactive | inactive | inactive | inactive | 

— ChEMBL document CHEMBL2401625, “Synthesis and evaluation of pharmacological properties of some new xanthone derivatives with piperazine moiety” (Bioorg Med Chem Lett, 2013)
